T cruzi growth-1: T. cruzi intracellular proliferation inhibitors, primary screen, cell-based, beta-gal Tulahuen parasites, NIH3T3 host, luminescence; AID 624255, 2012; inhibition, % at 8.34 µM; 77,000 compounds, 5.9% hits; T. cruzi beta-gal in NIH3T3, GalScreen luminescence, 90 h;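 active means mean inhibition above about 93%, with at least 55% of replicates each passing it, limit read from the data, passing the limit was not always enough; inconclusive means only one of those two conditions holds; inactive means neither condition holds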
IDH1 mut inh: inhibitors of IDH1 R132H reductase, primary screen, biochemical, plate reader, single point | inhibition, % at 10 µM | diaphorase/resazurin fluorescence, 60 min | Isocitrate dehydrogenase [NADP] cytoplasmic (Homo sapiens), O75874 | 70,000 compounds, 0.18% hits; in the data active means inhibition above about 34%; inconclusive means no clear call, values can overlap the other calls; inactive means below about 11%
Target sequence (O75874 whole entry R132H): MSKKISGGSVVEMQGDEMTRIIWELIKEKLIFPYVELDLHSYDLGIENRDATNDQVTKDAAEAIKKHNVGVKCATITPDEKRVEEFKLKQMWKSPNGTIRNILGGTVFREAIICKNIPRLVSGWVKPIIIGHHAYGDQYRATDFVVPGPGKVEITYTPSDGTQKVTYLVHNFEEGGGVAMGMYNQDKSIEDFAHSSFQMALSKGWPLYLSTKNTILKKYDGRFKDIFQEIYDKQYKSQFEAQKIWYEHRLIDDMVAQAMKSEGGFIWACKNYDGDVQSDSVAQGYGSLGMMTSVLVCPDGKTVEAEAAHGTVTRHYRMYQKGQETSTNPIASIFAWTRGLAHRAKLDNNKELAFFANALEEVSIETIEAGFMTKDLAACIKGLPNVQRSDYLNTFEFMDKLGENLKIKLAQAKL
GASC1 inh: inhibitors of GASC-1 (KDM4C) histone demethylase, primary screen, biochemical, single concentration HTS | GST-KDM4C 2-372, H3K9me3 peptide, LANCE TR-FRET | inhibition, % at 12.5 µM | 96,000 compounds, 0.15% hits;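 active means mean replicate inhibition above about 25%, with at least 55% of replicates also reaching it, limit read from the data, passing the limit was not always enough; inconclusive means only one of those two conditions met; inactive means neither condition met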
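Test system: N-terminal GST-fused human GASC-1 (KDM4C) fragment, residues 2-372; quantity: GASC-1 enzyme at 10 nM final in reaction; dosing: single dose; schedule: 30 min demethylation and 1 h detection at room temperature; signal: LANCE TR-FRET, excitation 340 nm, emissions 618 and 671 nm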
T cruzi growth-2: T. cruzi intracellular proliferation inhibitors, confirmation, cell-based, NIH3T3 host, beta-gal parasite, luminescence, cherry-pick; shares compounds with T cruzi growth-1; T. cruzi beta-gal in NIH3T3, GalScreen luminescence, 90 h; inhibition, % at 8.35 µM; 5,600 compounds, 72% hits;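 active means mean replicate inhibition above about 95% and at least 55% of replicates individually reaching it, limit read from the data; inconclusive means only one of the two criteria is met; inactive means neither criterion is met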
T cruzi growth-3: inhibitors of intracellular T. cruzi replication, confirmation, NIH3T3 host cells, beta-gal parasites, cherry-pick, set 2; shares compounds with T cruzi growth-1; T. cruzi beta-gal in NIH3T3, GalScreen luminescence, 90 h; inhibition, % at 2.09 µM; 5,600 compounds, 21% hits; AID 651740, 2012;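 active means mean inhibition above about 95%, with at least 55% of replicates also reaching it, limit read from the data; inconclusive means meets just one of the two conditions; inactive means meets neither condition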
3T3 cytotox: cytotoxicity in mouse NIH/3T3 fibroblasts, confirmation, cytotoxicity control for T. cruzi proliferation inhibitor project, cell-based, cherry-pick, single point; shares compounds with T cruzi growth-1; NIH/3T3 viability, CellTiter-Glo ATP luminescence, 90 h; cytotoxicity (signal decrease), % at 8.35 µM; 5,600 compounds, 14% hits; AID 651742, 2012;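 active means mean signal decrease across replicates above about 35% based on untreated-well scatter, with enough replicates individually passing, limit read from the data; inconclusive means no rule stated though some were filed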
3T3 cytotox 2: NIH/3T3 fibroblast cytotoxicity, confirmation, cytotoxicity control, cell-based, cherry-pick, single point, set 2; inhibition, % at 24.9 µM; 5,600 compounds, 56% hits; shares compounds with T cruzi growth-1; AID 651744, 2012; NIH/3T3 viability, CellTiter-Glo ATP luminescence, 90 h;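 active means mean loss of cell viability signal at or above a set limit, and enough replicates individually reaching it; inconclusive means meets only the mean limit or only the replicate share; inactive means meets neither condition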
A number is an active result; . = inactive; ? = inconclusive; / = no result shown; ! = a repeat was not active. Many of the other results were omitted from the sample, so hits are more common in it than they were.

SMILES | T cruzi growth-1 | IDH1 mut inh | GASC1 inh | T cruzi growth-2 | T cruzi growth-3 | 3T3 cytotox | 3T3 cytotox 2
COC(=O)CNC(=O)c1ccc(S(=O)(=O)N2CCOCC2)cc1 | / | . | / | / | / | / | /
C[C@@H]1CN([C@H](C)CO)C(=O)Cc2cc(NS(=O)(=O)c3ccc(F)cc3)ccc2O[C@H]1CN(C)Cc1ccc(Cl)c(Cl)c1 | . | . | . | / | / | / | /
O=C(Nc1ccc(F)cc1)N1CCCCN2[C@H](CO)[C@H](c3ccc(C#Cc4ccccn4)cc3)[C@H]2C1 | . | / | . | / | / | / | /
C[C@H](CO)N1C[C@H](C)[C@H](CN(C)S(=O)(=O)c2cccs2)Oc2ncc(C#Cc3ccccc3)cc2C1=O | 119! | . | . | 109 | . | . | .
COc1ccc(C(C)(C)C)cc1NC(=S)Nc1ccc(S(=O)(=O)Nc2ncccn2)cc1 | / | . | / | / | / | / | /
C[C@H]1CN([C@@H](C)CO)C(=O)c2cc(C#Cc3ccccn3)cnc2O[C@@H]1CN(C)Cc1ccncc1 | . | / | . | / | / | / | /
COC(=O)CN(c1cc([N+](=O)[O-])ccc1C)S(C)(=O)=O | / | . | / | / | / | / | /
Cc1ccccc1S(=O)(=O)N1[C@H](C#N)[C@H](c2ccc(-c3ccc(F)cc3)cc2)[C@@H]1CO | . | / | . | / | / | / | /
OC[C@@H]1[C@@H](c2ccc(-c3ccccc3)cc2)[C@H]2CN(Cc3cncnc3)CCCCN12 | . | / | . | / | / | / | /
C[C@@H]1CCCCO[C@@H](CN(C)C(=O)Nc2cccc3ccccc23)[C@@H](C)CN([C@@H](C)CO)C(=O)c2cc(NC(=O)Nc3cccc4ccccc34)ccc2O1 | . | / | . | / | / | / | /
N#C[C@@H]1[C@@H](c2ccccc2C2=CCCCC2)[C@H](CO)N1C(=O)NC1CCCCC1 | / | / | . | / | / | / | /
C[C@H]1CN([C@@H](C)CO)S(=O)(=O)c2ccc(-c3cccc(C#N)c3)cc2O[C@H]1CN(C)C(=O)Nc1cc(F)ccc1F | / | / | . | / | / | / | /
O=C(Nc1nccs1)[C@H]1[C@H](CO)[C@H]2Cn3c(cccc3=O)[C@H]2N1C(=O)C1CCC1 | . | / | . | / | / | / | /
Cc1ccc2oc(C(=O)Nc3sc4c(c3C(=O)NCc3ccco3)CCC4)c(C)c2c1 | / | . | / | / | / | / | /
CC(C)C#Cc1ccc([C@H]2[C@H](CO)N3CCCCN(CC4CC4)C[C@@H]23)cc1 | . | / | . | / | / | / | /
C[C@@H]1CCCCO[C@H](CN(C)C(=O)Nc2ccc(F)cc2)[C@H](C)CN([C@@H](C)CO)C(=O)c2cc(NC(=O)C3CCCCC3)ccc2O1 | ? | . | . | 97.4 | . | . | .
Cc1ccc(-c2ccc([C@@H]3[C@H]4CN(C(=O)c5ccc(F)cc5)CCCCN4[C@H]3CO)cc2)cc1 | 110.9 | / | . | 103.1 | . | . | 84.6
C[C@@H]1CN([C@@H](C)CO)C(=O)c2cc(NS(=O)(=O)c3ccc(Cl)cc3)ccc2O[C@@H](C)CCCCO[C@H]1CN(C)S(=O)(=O)c1ccc(Cl)cc1 | 110.6 | . | . | 108.1 | . | . | .
Cc1ccccc1-c1nc(SCC(=O)Nc2ccc(Br)c(Cl)c2)n[nH]1 | / | . | / | / | / | / | /
CC(C)C#Cc1ccc([C@@H]2[C@@H](CO)N3CCCCN(S(=O)(=O)Cc4ccccc4)C[C@H]23)cc1 | 117 | / | . | 107 | . | . | 105
COc1ccc(OC)c(NC(=O)Cn2nc([N+](=O)[O-])cc2C)c1 | / | . | / | / | / | / | /
O=C(CCN1CCCCC1)NCC[C@H]1CC[C@H](NC(=O)Cc2cccnc2)[C@@H](CO)O1 | . | . | . | / | / | / | /
O=C(C[C@H]1C[C@@H]2c3cc(NC(=O)Nc4ccccc4F)ccc3O[C@@H]2[C@@H](CO)O1)NC1CCCCC1 | 158 | . | . | ? | . | . | .
COC(=O)c1ccc(Cl)c(NC(=O)CN(c2ccc(I)cc2)S(C)(=O)=O)c1 | / | . | / | / | / | / | /
C[C@@H]1CN([C@H](C)CO)C(=O)c2cc(NC(=O)Nc3ccc(F)cc3)ccc2O[C@@H](C)CCCCO[C@H]1CN(C)S(=O)(=O)c1ccc(F)cc1 | . | / | . | / | / | / | /
SMILES | T cruzi growth-1 | IDH1 mut inh | GASC1 inh | T cruzi growth-2 | T cruzi growth-3 | 3T3 cytotox | 3T3 cytotox 2
N#C[C@H]1[C@H](c2ccc(C#Cc3ccccc3F)cc2)[C@H](CO)N1C(=O)C1CC1 | . | / | . | / | / | / | /
Cn1cnc(S(=O)(=O)N2CCCCN3[C@H](C2)[C@H](c2ccc(-c4ccccc4)cc2)[C@@H]3CO)c1 | 103.5 | / | . | . | . | . | .
COc1ccc(NC(=O)N(C)C[C@@H]2Oc3cc(-c4ccc(C)cc4)ccc3S(=O)(=O)N([C@@H](C)CO)C[C@H]2C)cc1 | 97 | . | . | 104 | . | . | .
CN1CCN(C(=O)CN(c2ccc(I)cc2)S(=O)(=O)c2ccccc2)CC1 | / | . | / | / | / | / | /
CC(C)(C(=O)Oc1ccccc1)S(=O)(=O)c1ccc(C(F)(F)F)cn1 | / | . | / | / | / | / | /
Cc1noc(C)c1S(=O)(=O)Nc1ccc2c(c1)C(=O)N([C@H](C)CO)C[C@@H](C)[C@H](CN(C)C(=O)C1CCCCC1)OCCCC[C@@H](C)O2 | . | . | . | / | / | / | /
C[C@@H]1CN([C@@H](C)CO)S(=O)(=O)c2ccc(C#CCN(C)C)cc2O[C@H]1CN(C)C(=O)C1CCC1 | 103.8 | / | . | 108.0 | 98.9 | . | .
C[C@H]1CCCCO[C@H](CN(C)Cc2ccc(C(F)(F)F)cc2)[C@@H](C)CN([C@@H](C)CO)C(=O)c2cc(NC(=O)Nc3ccc(F)cc3)ccc2O1 | . | / | . | / | / | / | /
C[C@H]1CN([C@@H](C)CO)S(=O)(=O)c2ccc(-c3cccc(F)c3)cc2O[C@@H]1CN(C)C(=O)Nc1cc(F)ccc1F | 111.9 | . | . | 106.4 | . | 43.1 | 85.9
COc1ccc(OCC(=O)Nc2cc(OC)c(Cl)cc2OC)cc1 | / | . | / | / | / | / | /
C[C@@H]1CN([C@@H](C)CO)S(=O)(=O)c2ccc(-c3ccncc3)cc2O[C@H]1CN(C)C(=O)Nc1ccc(C(F)(F)F)cc1 | . | . | . | / | / | / | /
O=C(COc1ccc(Cl)cc1)Nc1ccc(O)cc1C(=O)O | / | . | / | / | / | / | /
C[C@@H]1CCCCO[C@@H](CN(C)Cc2ccncc2)[C@H](C)CN([C@H](C)CO)C(=O)c2cc(NS(=O)(=O)c3ccc(Cl)cc3)ccc2O1 | ? | . | . | 96 | . | . | .
O=C(Cc1ccccn1)N1CC2(C1)[C@@H](c1ccccc1)[C@@H](CO)N2C(=O)c1ccccc1 | / | / | . | / | / | / | /
COc1ccc(S(=O)(=O)Nc2ccc3c(c2)C(=O)N([C@H](C)CO)C[C@H](C)[C@@H](CN(C)S(=O)(=O)c2cccs2)OCCCC[C@@H](C)O3)cc1 | . | . | . | / | / | / | /
CC(N=Cc1nc2ccccc2n1C)C12CC3CC(CC(C3)C1)C2 (centres undefined) | / | . | / | / | / | / | /
